According to ChEMBL document CHEMBL5584325, “Discovery of novel coumarin triazolyl and phenoxyphenyl triazolyl derivatives targeting amyloid beta aggregation-mediated oxidative stress and neuroinflammation for enhanced neuroprotection” (RSC Med Chem, 2024):
Active and inactive are the calls of the source. No cut-off for these calls is given here.

How the values were obtained:
[1] = Octanol/water partition coefficient, log P of the compound incubated for 2 hrs under shaking condition by HPLC analysis; assay type: physicochemical
How it was run: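 Shake-flask log P: 10 mM stock (DMSO, or octanol for highly lipophilic compounds) partitioned between mutually saturated octanol and water at three phase ratios. Shaken 2 h at 25 ± 1 °C, phases separated, each phase quantified by C18 HPLC-UV. Mobile phase 0.1% formic acid:methanol 40:60; log P averaged over the three ratios.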

[2] = molecular target: T1, Amyloid-beta precursor protein (Homo sapiens, UniProt P05067); assay: Inhibition of amyloid beta (1 to 42) (unknown origin) aggregation at 100 uM incubated for 48 hrs by ThioflavinT staining based fluorescence assay relative to control
T1 sequence (P05067 whole entry): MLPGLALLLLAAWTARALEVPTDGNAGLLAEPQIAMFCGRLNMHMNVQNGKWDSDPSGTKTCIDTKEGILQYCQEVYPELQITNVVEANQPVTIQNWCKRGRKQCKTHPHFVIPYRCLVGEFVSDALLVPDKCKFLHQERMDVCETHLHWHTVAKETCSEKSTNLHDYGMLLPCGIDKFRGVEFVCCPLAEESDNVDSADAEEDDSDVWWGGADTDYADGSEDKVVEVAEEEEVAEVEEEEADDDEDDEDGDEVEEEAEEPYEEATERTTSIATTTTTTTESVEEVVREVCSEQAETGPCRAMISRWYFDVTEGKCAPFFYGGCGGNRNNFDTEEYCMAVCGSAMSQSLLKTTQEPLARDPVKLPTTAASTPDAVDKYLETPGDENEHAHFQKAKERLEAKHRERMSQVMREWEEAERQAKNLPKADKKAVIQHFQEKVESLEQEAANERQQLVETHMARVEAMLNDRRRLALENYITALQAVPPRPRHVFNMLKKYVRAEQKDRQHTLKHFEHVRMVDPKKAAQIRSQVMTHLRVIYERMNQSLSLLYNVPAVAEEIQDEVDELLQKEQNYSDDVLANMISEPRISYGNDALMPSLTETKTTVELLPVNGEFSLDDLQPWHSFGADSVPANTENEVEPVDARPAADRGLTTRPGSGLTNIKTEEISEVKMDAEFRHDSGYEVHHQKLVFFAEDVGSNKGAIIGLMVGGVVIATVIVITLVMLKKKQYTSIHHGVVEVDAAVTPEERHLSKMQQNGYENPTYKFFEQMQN
How it was run: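 Compound in DMSO (1 μl of a 1 mM solution) mixed with 9 μl of 25 μM Aβ1–42 in Tris pH 7.4. Incubated 48 h at 37 °C without agitation, then 200 μl of 5 μM ThT added. Fluorescence read at ex 446/em 500 nm; % inhibition vs DMSO control, solvent blank subtracted.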

[3] = molecular target: T1, Amyloid-beta precursor protein; assay: Inhibition of amyloid beta (1 to 42) (unknown origin) aggregation incubated for 48 hrs by ThioflavinT staining based fluorescence assay
[4] = system: BV-2; assay: Cytotoxicity against mouse BV-2 cells assessed as reduction in cell viability at 20 uM measured after 24 hrs by MTT assay; assay type: toxicity, cell-based; settings: bv-2, 24 h
How it was run: (§1)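 BV-2 microglia grown in DMEM with 10% FBS, HEPES and Glutamax at 37 °C, 5% CO2, seeded overnight at 1 × 10^4 cells/well. Compound alone at 0–200 μM (range extended lower where needed) for 24 h. MTT 2 h at 37 °C, formazan dissolved in DMSO, A570 read. Used to pick non-toxic concentrations.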

[5] = system: BV-2; assay: Neuroprotective activity in amyloid beta (1 to 42)-induced cytotoxicity in mouse BV-2 cells assessed as cell viability at 20 uM measured after 24 hrs by MTT assay (reference value: 54.96 +/- 1.12%); assay type: functional; settings: read-out: Activity
[6] = system: SH-SY5Y; assay: Neuroprotective activity against human SH-SY5Y cells co-cultured with 40 uM compound pretreated BV-2 cells exposed to amyloid beta (1 to 42) assessed as cell viability measured after 24 hrs by MTT assay (reference value: 80.62 +/- 0.86%); assay type: functional; settings: read-out: Activity
[7] = system: BV-2; assay: Neuroprotective activity in amyloid beta (1 to 42)-induced oxidative stress in mouse BV-2 cells assessed as intracellular ROS level at 40 uM measured after 24 hrs by DCFH-DA staining based fluorescence assay (reference value: 150.91 +/- 0.49%); assay type: functional
[8] = system: BV-2; assay: Neuroprotective activity in amyloid beta (1 to 42)-induced inflammation in mouse BV-2 cells assessed as TNFalpha mRNA expression at 40 uM measured after 24 hrs by SYBR green staining based qRT-PCR analysis (reference value: 1.73 +/- 0.22%); assay type: functional
[9] = system: BV-2; assay: Neuroprotective activity in amyloid beta (1 to 42)-induced inflammation in mouse BV-2 cells assessed as IL-1beta mRNA expression at 40 uM measured after 24 hrs by SYBR green staining based qRT-PCR analysis (reference value: 1.53 +/- 0.13%); assay type: functional
[10] = Induction of ROS generation in mouse BV-2 cells at 40 uM measured after 24 hrs by DCFH-DA staining based fluorescence assay; assay type: toxicity, cell-based; settings: bv-2, 24 h
How it was run: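 BV-2 cells seeded overnight at 1 × 10^4/well, compound alone (no Aβ). Cells loaded with 20 μM (final) DCFH-DA for 30 min at 37 °C, washed, then given conditioned medium for 24 h. Fluorescence read at ex […] nm. Expressed as % of control; n = 3 in triplicate, one-way ANOVA with LSD.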

[11] = system: BV-2; assay: Neuroprotective activity in amyloid beta (1 to 42)-induced inflammation in mouse BV-2 cells assessed as […] in IL-6 mRNA expression at 40 uM measured after 24 hrs by SYBR green staining based qRT-PCR analysis relative to control; assay type: functional
[12] = system: BV-2; assay: Neuroprotective activity in amyloid beta (1 to 42)-induced cytotoxicity in mouse BV-2 cells assessed as cell viability at 40 uM measured after 24 hrs by MTT assay (reference value: 54.96 +/- 1.12%); assay type: functional; settings: read-out: Activity
[13] = molecular target: T1, Amyloid-beta precursor protein; assay: Inhibition of amyloid beta (1 to 42) aggregation in mouse BV-2 cells exposed to amyloid-beta (1 to 42) (unknown origin) at 40 uM measured after 24 to 48 hrs by thioflavin T staining based fluorescence assay; assay type: cell-based; settings: time 24-48 hrs
[14] = system: BV-2; assay: Cytotoxicity against mouse BV-2 cells assessed as reduction in cell viability at 40 uM measured after 24 hrs by MTT assay; assay type: toxicity, cell-based; settings: bv-2, 24 h; how it was run: as §1
[15] = system: BV-2; assay: Cytotoxicity against mouse BV-2 cells assessed as reduction in cell viability at 150 uM measured after 24 hrs by MTT assay; assay type: toxicity, cell-based; settings: bv-2, 24 h; how it was run: as §1
[16] = system: BV-2; assay: Neuroprotective activity in amyloid beta (1 to 42)-induced cytotoxicity in mouse BV-2 cells assessed as cell viability at 150 uM measured after 24 hrs by MTT assay (reference value: 54.96 +/- 1.12%); assay type: functional; settings: read-out: Activity
[17] = system: BV-2; assay: Neuroprotective activity in amyloid beta (1 to 42)-induced morphological changes in mouse BV-2 cells at 20 uM; assay type: functional, cell-based
[18] = system: BV-2; assay: Cytotoxicity against mouse BV-2 cells assessed as reduction in cell viability at 10 to 200 uM measured after 24 hrs by MTT assay; assay type: toxicity, cell-based; settings: bv-2, 24 h, dose 10-200 µM; how it was run: as §1

SMILES | logP at 2 h [1] | inhibition [2] [%] | IC50 [3] [µM] | further results
O=C(OCc1cn(-c2cc3ccccc3oc2=O)nn1)c1ccccc1 | 2.38 | < 50 | – | –
O=C(Cc1ccccc1[N+](=O)[O-])OCc1cn(-c2ccc(Oc3ccccc3)cc2)nn1 | 4.29 | > 50 | 36.7 | –
O=C(NCc1cn(-c2cc3ccccc3oc2=O)nn1)c1ccccc1O | 2.02 | < 50 | – | –
O=C(NCc1cn(-c2ccc(Oc3ccccc3)cc2)nn1)c1ccccc1O | – | < 50 | – | logP ([1]; 2 h): Not Determined(Insoluble)
O=C(Cc1ccccc1[N+](=O)[O-])OCc1cn(-c2cc3ccccc3oc2=O)nn1 | 2.41 | > 50 | 17.7 | –
O=C(Cc1ccccc1[N+](=O)[O-])NCc1cn(-c2ccc(Oc3ccccc3)cc2)nn1 | 3.76 | > 50 | 69.2 | –
O=C(OCc1cn(-c2ccc(Oc3ccccc3)cc2)nn1)c1ccccc1 | 5.19 | > 50 | 4.73 | Activity [4]: Non-Toxic; viability at 20 µM [5]: 54.1%
O=C(NCc1cn(-c2cc3ccccc3oc2=O)nn1)c1ccccc1 | 2.25 | < 50 | – | –
O=C(OCc1cn(-c2cc3ccccc3oc2=O)nn1)c1ccccc1O | 2.65 | < 50 | – | –
COc1cc(C(=O)OCc2cn(-c3cc4ccccc4oc3=O)nn2)ccc1O | 2.61 | < 50 | – | –
O=C(OCc1cn(-c2ccc(Oc3ccccc3)cc2)nn1)c1ccccc1O | 5.18 | < 50 | – | –
O=C(Cc1ccccc1[N+](=O)[O-])NCc1cn(-c2cc3ccccc3oc2=O)nn1 | 1.9 | > 50 | 11.6 | –
COc1cc(/C=C/C(=O)NCc2cn(-c3cc4ccccc4oc3=O)nn2)ccc1O | 2.65 | < 50 | – | viability at 40 µM [6]: 88.3%; Activity [7]: 76.83%; Activity [8]: 0.64%; Activity [9]: 0.47%; Activity [10]: Non-Toxic; Activity [11]: inactive; viability at 40 µM [12]: 75.4%; inhibition [13]: Active; Activity [14]: Non-Toxic
COc1cc(C(=O)NCc2cn(-c3cc4ccccc4oc3=O)nn2)ccc1O | 1.95 | < 50 | – | –
COc1cc(/C=C/C(=O)CC(=O)/C=C/c2ccc(O)c(OC)c2)ccc1O | – | > 50 | – | –
COc1cc(/C=C/C(=O)NCc2cn(-c3ccc(Oc4ccccc4)cc3)nn2)ccc1O | 4.44 | > 50 | 0.04 | viability at 40 µM [6]: 87.2%; Activity [7]: 137.18%; Activity [9]: 0.05%; Activity [10]: Non-Toxic; Activity [11]: 2.04%; viability at 40 µM [12]: 60.8%; inhibition [13]: Active; Activity [14]: Non-Toxic
O=C(NCc1cn(-c2ccc(Oc3ccccc3)cc2)nn1)c1ccccc1 | 4.21 | < 50 | – | Activity [15]: Non-Toxic; viability at 150 µM [16]: 31.6%
COc1cc(C(=O)NCc2cn(-c3ccc(Oc4ccccc4)cc3)nn2)ccc1O | 4.26 | > 50 | 1.15 | Activity [4]: Non-Toxic; viability at 20 µM [5]: 34.5%; Activity [17]: Active
COc1cc(C(=O)OCc2cn(-c3ccc(Oc4ccccc4)cc3)nn2)ccc1O | 4.47 | > 50 | 0.003 | Activity [18]: Toxic
